15 compounds from ChEMBL document CHEMBL1140587, “Investigation of the terminal P4 domain in a series of D-phenylglycinamide-based factor Xa inhibitors” (Bioorg Med Chem Lett, 2007) can be followed below.

In series [1] the target is Coagulation factor X (Homo sapiens) (UniProt P00742). Description: Binding affinity to human factor10a.
Another series concerns Plasma. Description: Anticoagulant activity in human plasma assessed as concentration required to double prothrombin time. It is filed as functional.
A short description of series [2]: Cmax in rat plasma at 20 mg/kg, po. It is filed as ADME, organism-based. Also on record: dose 20 mg/kg, route oral. In a few lines:
(§1)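 Fasted Fisher rats (n = 3) got one 20 mpk oral gavage, suspended in acacia or CMC/Tween 80. Citrated blood was taken at set times and spun to plasma. Drug level was read as anti-Xa equivalents: plasma at 37 °C for 15 min, S-2222 substrate, human fXa 0.4 U/ml, 405 nm kinetic over 10 min. Values came from triplicate spiked-plasma standards by four-parameter logistic fit; AUC by area algorithm.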

Series [3] in a line: AUC(0 to 7 hrs) in rat plasma at 20 mg/kg, po. It is filed as ADME, organism-based. Also noted: time < 7 hr, dose 20 mg/kg, route oral. In a few lines: as §1

Sequence of Coagulation factor X (Homo sapiens) (P00742 41-179 limits assumed): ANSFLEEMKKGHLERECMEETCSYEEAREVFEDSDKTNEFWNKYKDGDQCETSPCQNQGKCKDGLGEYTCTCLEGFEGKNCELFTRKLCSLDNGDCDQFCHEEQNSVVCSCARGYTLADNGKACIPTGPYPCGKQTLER
Sequence of Coagulation factor X (Homo sapiens) (P00742 235-488 limits assumed): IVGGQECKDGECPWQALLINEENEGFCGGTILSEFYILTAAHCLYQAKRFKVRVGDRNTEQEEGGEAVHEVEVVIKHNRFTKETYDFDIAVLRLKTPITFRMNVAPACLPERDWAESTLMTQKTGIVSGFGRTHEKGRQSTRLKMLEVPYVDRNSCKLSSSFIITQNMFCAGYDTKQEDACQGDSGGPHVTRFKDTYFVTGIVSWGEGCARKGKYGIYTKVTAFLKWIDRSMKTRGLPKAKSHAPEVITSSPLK

For the compound `CCN(CC)CC1CCN(C(=O)[C@H](NC(=O)c2ccc3cc[nH]c3c2)c2ccccc2)CC1`, the Kapp in series [1] is 28 10^6L/mol. Moreover, in the series on Plasma, the Activity was 2.3 µM.
For `O=C(N[C@@H](C(=O)N1CCC(CN2CCC(O)C2)CC1)c1ccccc1)c1ccc2cc[nH]c2c1` (stereo not given in full), in series [1], the Kapp is 5 10^6L/mol.
With `O=C(N[C@@H](C(=O)N1CCC(CN2CCC[C@@H]2CO)CC1)c1ccccc1)c1ccc2cc[nH]c2c1`, the Kapp in series [1] was 18 10^6L/mol. In addition, the Activity with Plasma was found to be 2.2 µM.
On to `CN1CCC(C2CCN(C(=O)[C@H](NC(=O)c3ccc4cc[nH]c4c3)c3ccccc3)CC2)CC1`, for which the Kapp in series [1] was 450 10^6L/mol. Also, the concentration in series [2] peaked (Cmax) at 4 µM. In series [3], the AUC(0-t) at 7 h turned out to be 19000 ng·h/mL. The Activity in the series with Plasma was found to be 1.5 µM.
For `O=C(N[C@@H](C(=O)N1CCC(CN2CCC(CO)CC2)CC1)c1ccccc1)c1ccc2cc[nH]c2c1`, the Kapp in series [1] was 0.7 10^6L/mol.
On the same count and under the same terms, under `O=C(N[C@@H](C(=O)N1CCC(CN2CCNCC2)CC1)c1ccccc1)c1ccc2cc[nH]c2c1` stands 3.9 10^6L/mol; under `CC(C)NCC1CCN(C(=O)[C@H](NC(=O)c2ccc3cc[nH]c3c2)c2ccccc2)CC1`, 7.8 10^6L/mol.
As for `O=C(N[C@@H](C(=O)N1CCC(CN2CCC[C@H]2CO)CC1)c1ccccc1)c1ccc2cc[nH]c2c1`, in series [1], the Kapp was 9.7 10^6L/mol.
As for `O=C(N[C@@H](C(=O)N1CCC(CN2CCCC2)CC1)c1ccccc1)c1ccc2cc[nH]c2c1`, the Kapp in series [1] is 24 10^6L/mol. For the same compound, in the series on Plasma, the Activity amounted to 2.2 µM.
In the case of `Cc1c[nH]c2cc(C(=O)N[C@@H](C(=O)N3CCC(CN4CCCCC4)CC3)c3ccccc3)ccc12`, in series [1], the Kapp is 110 10^6L/mol. This compound also displayed a Cmax in series [2] of 2.4 µM. This compound yielded an AUC(0-t) at 7 h in series [3] of 14000 ng·h/mL. In the series on Plasma, the Activity amounted to 1.5 µM.
Consider `O=C(N[C@@H](C(=O)N1CCC(CN2CCC(O)CC2)CC1)c1ccccc1)c1ccc2cc[nH]c2c1`, for which, in series [1], the Kapp was 10 10^6L/mol.
Take `CN1CCN(CC2CCN(C(=O)[C@H](NC(=O)c3ccc4cc[nH]c4c3)c3ccccc3)CC2)CC1`: the Kapp in series [1] is 1.5 10^6L/mol.
Still for that read-out and setting: under `O=C(N[C@@H](C(=O)N1CCC(CN2CC[C@@H](O)C2)CC1)c1ccccc1)c1ccc2cc[nH]c2c1` stands 4 10^6L/mol.
As for `O=C(N[C@@H](C(=O)N1CCC(CN2CCCCC2)CC1)c1ccccc1)c1ccc2c(Cl)c[nH]c2c1`, the Kapp in series [1] was 710 10^6L/mol. Also, the Cmax in series [2] turned out to be 1.7 µM. In series [3], this compound had an AUC(0-t) at 7 h of 10000 ng·h/mL. For the same compound, the Activity in the series with Plasma is 1.1 µM.
For the compound `O=C(N[C@@H](C(=O)N1CCC(CN2CCCCC2)CC1)c1ccccc1)c1ccc2cc[nH]c2c1`, the Kapp in series [1] is 48 10^6L/mol. Moreover, in series [2], the Cmax is 4.7 µM. Further, the AUC(0-t) at 7 h in series [3] was found to be 23000 ng·h/mL. Moreover, the Activity in the series with Plasma was 1.2 µM.

Broadly, the Cmax is the peak of the concentration-time curve. The term AUC(0-t) denotes exposure summed from dosing to a finite time, without extrapolation to infinity.
